Assay results published in ChEMBL document CHEMBL4689842, “EUbOPEN Chemogenomics Library wave 1” (2021).

Tested on: Fibroblast
Assay: Multiplex assay against human fibroblast
Type: toxicity, cell-based
Outline: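 With compound added, live cells were imaged on a CQ1 microscope at 37°C and 5% CO2; staining with Hoechst33342, BioTracker Green Microtubule Cytoskeleton Dye, MitoTracker Red and Annexin V Alexa Fluor 680 had been done at seeding. The CellPathfinder machine-learning gating scheme split cells into Hoechst high-intensity objects or normal cells, normal cells into healthy, pyknosed or fragmented nuclei, and pyknosed cells into mitotic or apoptotic. The tubulin, mitochondrial-mass and membrane-permeability phenotypes are per cents of healthy-nucleus cells.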

[1] = 12 h, 1 µM, compound concentration 1 uM, replicate 1
[2] = 12 h, 1 µM, compound concentration 1 uM, replicate 2
[3] = 12 h, 10 µM, compound concentration 10 uM, replicate 1
[4] = 12 h, 10 µM, compound concentration 10 uM, replicate 2
[5] = 24 h, 1 µM, compound concentration 1 uM, replicate 1
[6] = 24 h, 1 µM, compound concentration 1 uM, replicate 2
[7] = 24 h, 10 µM, compound concentration 10 uM, replicate 1
[8] = 24 h, 10 µM, compound concentration 10 uM, replicate 2
[9] = 48 h, 1 µM, compound concentration 1 uM, replicate 1
[10] = 48 h, 1 µM, compound concentration 1 uM, replicate 2
[11] = 48 h, 10 µM, compound concentration 10 uM, replicate 1
[12] = 48 h, 10 µM, compound concentration 10 uM, replicate 2

## CC(C)Oc1ccccc1C(=O)Nc1ccccc1C(=O)Nc1cccc(S(=O)(=O)C(F)(F)F)c1
[1]
  Population Apoptotic (%): 75%
  Population Fragmented Nuclei (%): 23%
  Population Healthy Nuclei (%): 49%
  Population Hoechst High Intensity Objects (%): 14%
  Population Membrane Permeable-Phenotype (%): 16%
  Population Mitochondria Different-Phenotype (%): 22%
  Population Mitotic Cells (%): 25%
  Population Normal (%): 85%
  Population Pyknosed Nuclei (%): 26%
  Population Tubulin-Different-Phenotype (%): 62%
  Total Cell Count: 158
[2]
  Population Apoptotic (%): 33%
  Population Fragmented Nuclei (%): 20%
  Population Healthy Nuclei (%): 74%
  Population Hoechst High Intensity Objects (%): 5%
  Population Membrane Permeable-Phenotype (%): 10%
  Population Mitochondria Different-Phenotype (%): 45%
  Population Mitotic Cells (%): 66%
  Population Normal (%): 94%
  Population Pyknosed Nuclei (%): 6%
  Population Tubulin-Different-Phenotype (%): 37%
  Total Cell Count: 62
[3]
  Population Apoptotic (%): 61%
  Population Fragmented Nuclei (%): 39%
  Population Healthy Nuclei (%): 34%
  Population Hoechst High Intensity Objects (%): 11%
  Population Membrane Permeable-Phenotype (%): 35%
  Population Mitochondria Different-Phenotype (%): 47%
  Population Mitotic Cells (%): 38%
  Population Normal (%): 88%
  Population Pyknosed Nuclei (%): 25%
  Population Tubulin-Different-Phenotype (%): 23%
  Total Cell Count: 137
[4]
  Population Apoptotic (%): 90%
  Population Fragmented Nuclei (%): 17%
  Population Healthy Nuclei (%): 71%
  Population Hoechst High Intensity Objects (%): 4%
  Population Membrane Permeable-Phenotype (%): 97%
  Population Mitochondria Different-Phenotype (%): 92%
  Population Mitotic Cells (%): 10%
  Population Normal (%): 96%
  Population Pyknosed Nuclei (%): 10%
  Population Tubulin-Different-Phenotype (%): 100%
  Total Cell Count: 53
[5]
  Population Apoptotic (%): 61%
  Population Fragmented Nuclei (%): 25%
  Population Healthy Nuclei (%): 51%
  Population Hoechst High Intensity Objects (%): 11%
  Population Membrane Permeable-Phenotype (%): 10%
  Population Mitochondria Different-Phenotype (%): 22%
  Population Mitotic Cells (%): 38%
  Population Normal (%): 88%
  Population Pyknosed Nuclei (%): 22%
  Population Tubulin-Different-Phenotype (%): 65%
  Total Cell Count: 168
[6]
  Population Apoptotic (%): 33%
  Population Fragmented Nuclei (%): 21%
  Population Healthy Nuclei (%): 66%
  Population Hoechst High Intensity Objects (%): 7%
  Population Membrane Permeable-Phenotype (%): 11%
  Population Mitochondria Different-Phenotype (%): 58%
  Population Mitotic Cells (%): 66%
  Population Normal (%): 92%
  Population Pyknosed Nuclei (%): 11%
  Population Tubulin-Different-Phenotype (%): 35%
  Total Cell Count: 57
[7]
  Population Apoptotic (%): 79%
  Population Fragmented Nuclei (%): 40%
  Population Healthy Nuclei (%): 37%
  Population Hoechst High Intensity Objects (%): 12%
  Population Membrane Permeable-Phenotype (%): 21%
  Population Mitochondria Different-Phenotype (%): 71%
  Population Mitotic Cells (%): 20%
  Population Normal (%): 87%
  Population Pyknosed Nuclei (%): 21%
  Population Tubulin-Different-Phenotype (%): 23%
  Total Cell Count: 127
[8]
  Population Apoptotic (%): 100%
  Population Fragmented Nuclei (%): 17%
  Population Healthy Nuclei (%): 56%
  Population Hoechst High Intensity Objects (%): 11%
  Population Membrane Permeable-Phenotype (%): 91%
  Population Mitochondria Different-Phenotype (%): 94%
  Population Mitotic Cells (%): 0%
  Population Normal (%): 88%
  Population Pyknosed Nuclei (%): 27%
  Population Tubulin-Different-Phenotype (%): 98%
  Total Cell Count: 55
[9]
  Population Apoptotic (%): 70%
  Population Fragmented Nuclei (%): 30%
  Population Healthy Nuclei (%): 57%
  Population Hoechst High Intensity Objects (%): 14%
  Population Membrane Permeable-Phenotype (%): 14%
  Population Mitochondria Different-Phenotype (%): 13%
  Population Mitotic Cells (%): 29%
  Population Normal (%): 85%
  Population Pyknosed Nuclei (%): 12%
  Population Tubulin-Different-Phenotype (%): 49%
  Total Cell Count: 163
[10]
  Population Apoptotic (%): 60%
  Population Fragmented Nuclei (%): 29%
  Population Healthy Nuclei (%): 67%
  Population Hoechst High Intensity Objects (%): 7%
  Population Membrane Permeable-Phenotype (%): 4%
  Population Mitochondria Different-Phenotype (%): 1%
  Population Mitotic Cells (%): 40%
  Population Normal (%): 92%
  Population Pyknosed Nuclei (%): 3%
  Population Tubulin-Different-Phenotype (%): 55%
  Total Cell Count: 154
[11]
  Population Apoptotic (%): 78%
  Population Fragmented Nuclei (%): 69%
  Population Healthy Nuclei (%): 24%
  Population Hoechst High Intensity Objects (%): 10%
  Population Membrane Permeable-Phenotype (%): 14%
  Population Mitochondria Different-Phenotype (%): 46%
  Population Mitotic Cells (%): 21%
  Population Normal (%): 89%
  Population Pyknosed Nuclei (%): 6%
  Population Tubulin-Different-Phenotype (%): 48%
  Total Cell Count: 232
[12]
  Population Apoptotic (%): 50%
  Population Fragmented Nuclei (%): 66%
  Population Healthy Nuclei (%): 29%
  Population Hoechst High Intensity Objects (%): 9%
  Population Membrane Permeable-Phenotype (%): 21%
  Population Mitochondria Different-Phenotype (%): 65%
  Population Mitotic Cells (%): 50%
  Population Normal (%): 90%
  Population Pyknosed Nuclei (%): 3%
  Population Tubulin-Different-Phenotype (%): 55%
  Total Cell Count: 175

## O=c1[nH]c2ccccc2n1C1CCN(Cc2ccc(-c3[nH]c4cc5ncnc5cc4nc3-c3ccccc3)cc2)CC1
[1]
  Population Apoptotic (%): 66%
  Population Fragmented Nuclei (%): 45%
  Population Healthy Nuclei (%): 43%
  Population Hoechst High Intensity Objects (%): 17%
  Population Membrane Permeable-Phenotype (%): 6%
  Population Mitochondria Different-Phenotype (%): 3%
  Population Mitotic Cells (%): 33%
  Population Normal (%): 82%
  Population Pyknosed Nuclei (%): 11%
  Population Tubulin-Different-Phenotype (%): 18%
  Total Cell Count: 251
[2]
  Population Apoptotic (%): 83%
  Population Fragmented Nuclei (%): 72%
  Population Healthy Nuclei (%): 19%
  Population Hoechst High Intensity Objects (%): 31%
  Population Membrane Permeable-Phenotype (%): 15%
  Population Mitochondria Different-Phenotype (%): 0%
  Population Mitotic Cells (%): 16%
  Population Normal (%): 68%
  Population Pyknosed Nuclei (%): 8%
  Population Tubulin-Different-Phenotype (%): 23%
  Total Cell Count: 99
[3]
  Population Apoptotic (%): 67%
  Population Fragmented Nuclei (%): 50%
  Population Healthy Nuclei (%): 37%
  Population Hoechst High Intensity Objects (%): 55%
  Population Membrane Permeable-Phenotype (%): 33%
  Population Mitochondria Different-Phenotype (%): 4%
  Population Mitotic Cells (%): 32%
  Population Normal (%): 44%
  Population Tubulin-Different-Phenotype (%): 87%
  Total Cell Count: 524
[4]
  Population Apoptotic (%): 70%
  Population Fragmented Nuclei (%): 46%
  Population Healthy Nuclei (%): 40%
  Population Hoechst High Intensity Objects (%): 48%
  Population Membrane Permeable-Phenotype (%): 27%
  Population Mitochondria Different-Phenotype (%): 12%
  Population Mitotic Cells (%): 30%
  Population Normal (%): 51%
  Population Pyknosed Nuclei (%): 12%
  Population Tubulin-Different-Phenotype (%): 72%
  Total Cell Count: 158
[5]
  Population Apoptotic (%): 45%
  Population Fragmented Nuclei (%): 43%
  Population Healthy Nuclei (%): 40%
  Population Hoechst High Intensity Objects (%): 20%
  Population Membrane Permeable-Phenotype (%): 8%
  Population Mitochondria Different-Phenotype (%): 5%
  Population Mitotic Cells (%): 54%
  Population Normal (%): 79%
  Population Pyknosed Nuclei (%): 15%
  Population Tubulin-Different-Phenotype (%): 16%
  Total Cell Count: 268
[6]
  Population Apoptotic (%): 62%
  Population Fragmented Nuclei (%): 70%
  Population Healthy Nuclei (%): 17%
  Population Hoechst High Intensity Objects (%): 31%
  Population Membrane Permeable-Phenotype (%): 0%
  Population Mitochondria Different-Phenotype (%): 27%
  Population Mitotic Cells (%): 37%
  Population Normal (%): 68%
  Population Pyknosed Nuclei (%): 12%
  Population Tubulin-Different-Phenotype (%): 36%
  Total Cell Count: 94
[7]
  Population Apoptotic (%): 70%
  Population Fragmented Nuclei (%): 44%
  Population Healthy Nuclei (%): 45%
  Population Hoechst High Intensity Objects (%): 62%
  Population Membrane Permeable-Phenotype (%): 20%
  Population Mitochondria Different-Phenotype (%): 14%
  Population Mitotic Cells (%): 29%
  Population Normal (%): 37%
  Population Pyknosed Nuclei (%): 10%
  Population Tubulin-Different-Phenotype (%): 65%
  Total Cell Count: 437
[8]
  Population Apoptotic (%): 56%
  Population Fragmented Nuclei (%): 40%
  Population Healthy Nuclei (%): 36%
  Population Hoechst High Intensity Objects (%): 51%
  Population Membrane Permeable-Phenotype (%): 24%
  Population Mitochondria Different-Phenotype (%): 28%
  Population Mitotic Cells (%): 43%
  Population Normal (%): 48%
  Population Pyknosed Nuclei (%): 23%
  Population Tubulin-Different-Phenotype (%): 40%
  Total Cell Count: 143
